{"source": "ChEMBL document CHEMBL1151913", "about": "“Preparation of novel (Z)-4-ylidenebenzo[b]furo[3,2-d][1,3]oxazines and their biological activity” (2009)", "key": {"[1]": {"test_system": "MIA PaCa-2", "assay": "Growth inhibition of human MIAPaCa2 cells after 72 hrs by Alamar Blue assay", "assay_type": "functional", "details": "MIA PaCa-2, 72 h", "how_it_was_run": "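MIA PaCa-2 grown in D-MEM with 10% FCS and antibiotic-antimycotic; 1 × 10^4 cells/well seeded, 24 h at 37 °C, 5% CO2; medium replaced with drug-containing medium (final DMSO ≤0.25%) in triplicate wells, 72 h continuous exposure; alamarBlue added for further 3 h.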"}, "[2]": {"test_system": "MCF7", "assay": "Growth inhibition of human MCF7 cells after 72 hrs by Alamar Blue assay", "assay_type": "functional", "details": "MCF7, 72 h", "how_it_was_run": "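MCF-7 grown in E-MEM with 10% FCS and antibiotic-antimycotic; 1 × 10^4 cells/well seeded, 24 h at 37 °C, 5% CO2; medium replaced with drug-containing medium (final DMSO ≤0.25%) in triplicate wells, 72 h continuous exposure; alamarBlue added for further 3 h.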"}, "[3]": {"test_system": "Osteoblast", "assay": "Anti-osteoclastic bone resorption activity in ddY mouse calvarial osteoblasts assessed as inhibition of PGE2-stimulated resorption pit formation relative to 17-beta-estradiol", "assay_type": "functional, cell-based", "how_it_was_run": "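Osteoclasts generated by 7-day coculture of preconfluent calvarial osteoblasts (1–2 day old ddY mice) with fresh bone marrow cells (5 week-old male ddY mice) on collagen-coated dish in α-MEM (pH 7.0), 10% FCS, 10 nM calcitriol, 1.0 μM PGE2; collagenase-released cells plated on dentin slices with 10 nM E2 or compounds, 2 days; pits counted after toluidine blue staining.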"}}, "note": "The source made the active and inactive calls. The calls are words filed in the database; no cut-off is given here."}
{"smiles": "CCOC(=O)/C=C/C=C1\\OC(/C=C(\\Cl)c2ccc(Cl)cc2)=Nc2c1oc1ccc(Br)cc21", "values": [{"measurement": "GI50", "setting": "[1]", "value": "> 10", "unit": "µM"}, {"measurement": "GI50", "setting": "[2]", "value": "> 10", "unit": "µM"}]}
{"smiles": "COc1cccc2c3c(oc12)/C(=C/C=C/C(=O)N1CCOCC1)OC(/C=C/c1ccccc1)=N3", "values": [{"measurement": "GI50", "setting": "[1]", "value": 5.34, "unit": "µM"}, {"measurement": "GI50", "setting": "[2]", "value": "> 10", "unit": "µM"}]}
{"smiles": "COc1cccc2c3c(oc12)/C(=C/C=O)OC(/C=C/C=C(/Cl)c1ccc(F)cc1)=N3", "values": [{"measurement": "GI50", "setting": "[1]", "value": "> 10", "unit": "µM"}, {"measurement": "GI50", "setting": "[2]", "value": 7.14, "unit": "µM"}]}
{"smiles": "C/C=C/C1=Nc2c(oc3ccc(Br)cc23)/C(=C/C=O)O1", "values": [{"measurement": "Activity", "setting": "[3]", "value": "inactive"}]}
{"smiles": "O=c1[nH]cc(F)c(=O)[nH]1", "note": "[FLUOROURACIL]", "values": [{"measurement": "GI50", "setting": "[1]", "value": "> 10", "unit": "µM"}, {"measurement": "GI50", "setting": "[2]", "value": "> 10", "unit": "µM"}]}
{"smiles": "O=C(/C=C/C=C1\\OC(/C=C/c2ccccc2)=Nc2c1oc1ccc(Br)cc21)N1CCOCC1", "values": [{"measurement": "Activity", "setting": "[3]", "value": "inactive"}]}
{"smiles": "CCOP(=O)(OCC)/C(=C/C=C1\\OC(/C=C/c2ccccc2)=Nc2c1oc1ccc(Br)cc21)c1ccc(Cl)cc1", "values": [{"measurement": "Activity", "setting": "[3]", "value": "Active"}]}
{"smiles": "CCOC(=O)/C=C/C=C1\\OC(/C=C/c2ccccc2)=Nc2c1oc1ccc(Br)cc21", "values": [{"measurement": "Activity", "setting": "[3]", "value": "Active"}]}
{"smiles": "O=C/C=C1\\OC(/C=C/c2ccccc2)=Nc2c1oc1ccc(Br)cc21", "values": [{"measurement": "Activity", "setting": "[3]", "value": "inactive"}]}
{"smiles": "COc1ccc(CCNC(=O)/C=C/C=C2\\OC(/C=C/c3ccccc3)=Nc3c2oc2ccc(Br)cc32)cc1OC", "values": [{"measurement": "Activity", "setting": "[3]", "value": "inactive"}]}
{"smiles": "CCN(CC)C(=O)/C=C/C=C1\\OC(/C=C/c2ccccc2)=Nc2c1oc1ccc(Br)cc21", "values": [{"measurement": "Activity", "setting": "[3]", "value": "inactive"}]}
